Laboratory results from PubChem BioAssay.
Active and inactive are the calls of the source.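 How the source made its calls, unless noted: active means viability at or below 10% of carrier control in both of two separate runs; inconclusive means viability at or below 10% in only one of the two runs; inactive means the rest.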

Tests used:
[1] = Her2 expression decrease, cell viability multiplex – SKBR3 breast tumor cells, AlphaScreen, ATP viability, primary screen (AID 461;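 active means Her2 level under about 52% in both replicate screens, with viability over 70% of control, limit read from the data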;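 on Her2 level: lower value means less Her2 protein in the cells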;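 on viability: percent of carrier control wells set as 100% viability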); settings: SKBR3 Her2 protein level, 18-24 h, measured here: SKBR3 viability, ATP luminescence, at 10 µM
[2] = target: Receptor tyrosine-protein kinase erbB-2 (Homo sapiens) (UniProt P04626); assay: as above; settings: 18-24 h, at 10 µM, stronger effect = lower value
[3] = reduced viability of SK-BR-3 breast cancer cells – cell-based, 24 h, human, pilot screen (AID 572); settings: SK-BR-3 viability, CellTiter-Glo luminescence, at 10 µM, stronger effect = lower value;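 further: compound exposure lasted between 18 and 24 h rather than exactly 24 h; 100% = carrier-treated control wells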
[4] = HUVEC growth inhibition – cell-based, human, primary screen (AID 575;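 active means viability at or below 30% in both replicate assays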;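 further: 100% = median of untreated cell wells with 0.1% DMSO on each plate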); settings: HUVEC proliferation, CellTiter-Glo luminescence, 72 h; at 10 µM; stronger effect = lower value
In short: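 Timing: 72 h treatment at 37 °C; material: HUVEC primary cells; technique: CellTiter-Glo luminescence measuring cellular ATP; controls: vehicle and MePR control wells; measure: percent of median DMSO-control luminescence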

[5] = H69AR cell proliferation blockers – human, duplicate replicates, primary screen (AID 580;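 active means viability at or under a set limit in both replicates, limit being median viability minus 3 SD, cut at about 48% in these data, passing the limit was not always enough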;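 further: 100% = mean luminescence of untreated wells and 0% = no signal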); settings: H69AR lung tumor cells viability, ATP luminescence, 72 h; at 10 µM; stronger effect = lower value
[6] = MRP1 drug-resistance reversers in H69AR cells – cell-based, doxorubicin co-treatment, pilot screen (AID 601;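 active means viability loss from added drug above about 55%, and viability with drug at most 40%, in both replicates, limit read from the data, passing the limit was not always enough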); settings: CellTiter-Glo, 72 h, at 10 µM; for differential viability (reversal): stronger effect = higher value
[7] = yeast transport mutant growth inhibition pilot in 384-well plates, post-Golgi transport modulator project (AID 636; in the data active means inhibition above about 31%); settings: absorbance 615 nm, about 18 h, stronger effect = higher value
[8] = growth suppression of yeast trafficking mutant, preliminary HTS, modulators of trafficking downstream of Golgi apparatus project, 1536-format plate, OD 615 nm (AID 637; in the data active means inhibition above about 30%); settings: yeast transport mutant growth, absorbance 615 nm, 18 h; stronger effect = higher value
[9] = H69AR cells + 2 uM doxorubicin, measured here: viability with 2 uM doxorubicin, stronger effect = lower value
[10] = H69AR cells, compound alone cytotoxicity

Chain of Receptor tyrosine-protein kinase erbB-2 (Homo sapiens) (P04626 whole entry, looked up): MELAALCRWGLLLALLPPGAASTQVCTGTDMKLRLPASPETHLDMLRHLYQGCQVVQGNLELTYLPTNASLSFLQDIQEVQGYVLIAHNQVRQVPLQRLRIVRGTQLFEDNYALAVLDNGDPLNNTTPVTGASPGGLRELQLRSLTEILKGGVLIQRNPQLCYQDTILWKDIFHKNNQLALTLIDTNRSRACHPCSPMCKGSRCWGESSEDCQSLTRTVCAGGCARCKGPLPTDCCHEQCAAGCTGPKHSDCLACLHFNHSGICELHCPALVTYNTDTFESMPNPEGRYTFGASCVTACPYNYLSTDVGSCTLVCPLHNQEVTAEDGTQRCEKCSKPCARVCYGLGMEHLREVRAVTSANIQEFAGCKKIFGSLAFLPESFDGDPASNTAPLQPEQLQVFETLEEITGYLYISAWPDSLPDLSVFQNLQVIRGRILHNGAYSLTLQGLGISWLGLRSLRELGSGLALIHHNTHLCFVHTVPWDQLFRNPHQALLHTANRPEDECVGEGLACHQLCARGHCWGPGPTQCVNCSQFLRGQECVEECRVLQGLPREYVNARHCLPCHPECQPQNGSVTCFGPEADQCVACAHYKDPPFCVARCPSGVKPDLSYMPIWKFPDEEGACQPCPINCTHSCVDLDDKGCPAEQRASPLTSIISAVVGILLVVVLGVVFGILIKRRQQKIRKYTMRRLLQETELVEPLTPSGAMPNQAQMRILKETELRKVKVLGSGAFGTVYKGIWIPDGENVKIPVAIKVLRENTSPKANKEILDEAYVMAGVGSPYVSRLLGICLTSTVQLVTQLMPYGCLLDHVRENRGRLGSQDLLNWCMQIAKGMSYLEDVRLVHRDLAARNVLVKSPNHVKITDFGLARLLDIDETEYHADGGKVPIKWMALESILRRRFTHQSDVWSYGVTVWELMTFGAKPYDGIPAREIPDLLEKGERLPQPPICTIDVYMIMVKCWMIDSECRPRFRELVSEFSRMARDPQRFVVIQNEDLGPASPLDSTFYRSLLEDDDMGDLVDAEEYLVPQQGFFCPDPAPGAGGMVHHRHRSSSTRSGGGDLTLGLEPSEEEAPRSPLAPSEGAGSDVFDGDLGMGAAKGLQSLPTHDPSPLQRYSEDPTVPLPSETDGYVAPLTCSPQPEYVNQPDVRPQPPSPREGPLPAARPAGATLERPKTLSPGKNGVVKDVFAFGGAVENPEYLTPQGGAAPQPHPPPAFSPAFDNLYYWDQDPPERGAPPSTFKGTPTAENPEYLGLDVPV

SMILES	viability [1] [%]	Her2 level [2]	viability [3]	viability [4]	viability [5]	differential viability (reversal) ([6]; H69AR cells + 2 uM doxorubicin)	viability [6, 9] [%]	viability [6, 10] [%]	inhibition [7]	inhibition [8]
Cc1ccccc1NC(=O)C1Cc2ccccc2C(=O)O1 (stereo not given)	134	112% (inactive)	134% (inactive)	116% (inactive)	98.7% (inactive)	7.54% (inactive)	91.2	98.7	-4.93% (inactive)	3.23% (inactive)
CC(NS(=O)(=O)c1ccc(F)cc1)C(c1cccs1)N1CCN(C)CC1 (stereo not given)	118	133% (inactive)	118% (inactive)	87.9% (inactive)	96.7% (inactive)	14.4% (inactive)	82.3	96.7	-3.29% (inactive)	-5.67% (inactive)
O=C(/C=N/O)Nc1cccnc1	110	90% (inactive)	110% (inactive)	91.3% (inactive)	83.2% (inactive)	-6.35% (inactive)	89.6	83.2	-1.84% (inactive)	3.71% (inactive)
CC1(C)CC(=O)C=C(Nc2ccc(F)cc2)C1	102	95% (inactive)	102% (inactive)	90.5% (inactive)	96.5% (inactive)	6.35% (inactive)	90.1	96.5	-0.39% (inactive)	-3.64% (inactive)
COc1ccc(OCc2cccc(C(=O)O)c2)cc1	105	78.5% (inactive)	105% (inactive)	75.7% (inactive)	88.1% (inactive)	7.06% (inactive)	81	88.1	-4.47% (inactive)	0.91% (inactive)
COc1cccc2cc(C(=O)C3=C(O)C(=O)N(CCCN4CCOCC4)C3c3ccncc3)oc12 (stereo not given)	98	142% (inactive)	98% (inactive)	110% (inactive)	96.8% (inactive)	-2.74% (inactive)	99.6	96.8	-5.19% (inactive)	-5.5% (inactive)
O=C(NC1CCCCC1)C1CC(O)CN1C(=O)OCc1ccccc1 (stereo not given)	88	93% (inactive)	88% (inactive)	110% (inactive)	93.4% (inactive)	9.51% (inactive)	83.9	93.4	0.13% (inactive)	-3.09% (inactive)
CCOC(=O)N1CCN(S(=O)(=O)c2cc(Cl)c(OC)cc2Cl)CC1	85	102% (inactive)	85% (inactive)	108% (inactive)	91.1% (inactive)	-0.21% (inactive)	91.3	91.1	-2.24% (inactive)	-4.92% (inactive)
CC1=C(C(=O)OC2CCCCC2)C(c2cccnc2)n2ncnc2N1 (stereo not given)	104	66.5% (inactive)	104% (inactive)	105% (inactive)	81.8% (inactive)	-8.64% (inactive)	90.4	81.8	-6.58% (inactive)	-5.83% (inactive)
C=CCSC1=C(C#N)C(c2ccccc2Cl)CC(=O)N1 (stereo not given)	72	85.5% (inactive)	72% (inactive)	103% (inactive)	96.5% (inactive)	1.45% (inactive)	95.1	96.5	0.27% (inactive)	-2.26% (inactive)
c1ccc(-c2cc3c(nn2)CCc2nonc2-3)cc1	98.5	102% (inactive)	98.5% (inactive)	117% (inactive)	97.8% (inactive)	-9.73% (inactive)	108	97.8	0% (inactive)	4.26% (inactive)
Cc1ccccc1NC(=O)N1C2CCCC1CC(NC(=O)C1CC1)C2 (stereo not given)	104	95% (inactive)	104% (inactive)	94% (inactive)	104% (inactive)	10.3% (inactive)	93.9	104	-7.07% (inactive)	9.02% (inactive)
O=C(O)C1CC=CCC1C(=O)NCc1ccccc1 (stereo not given)	106	87% (inactive)	106% (inactive)	91.1% (inactive)	92.2% (inactive)	-3.77% (inactive)	96	92.2	-4.4% (inactive)	-2.38% (inactive)
Cc1ccccc1C(=O)NC1CCN(CC(=O)Nc2nccs2)CC1	92.5	96% (inactive)	92.5% (inactive)	88.8% (inactive)	97.8% (inactive)	11.6% (inactive)	86.2	97.8	-0.67% (inactive)	5.08% (inactive)
COc1cc(C2CC(=O)NC3=C2C(=O)CC(C)(C)C3)ccc1O (stereo not given)	89.5	93.5% (inactive)	89.5% (inactive)	82.7% (inactive)	109% (inactive)	19.9% (inactive)	89.5	109	-3.82% (inactive)	-4.17% (inactive)
CSC1=NCCN1C(=O)c1ccc(S(=O)(=O)N2CCCC2)cc1	111	107% (inactive)	111% (inactive)	91.2% (inactive)	91.3% (inactive)	-1.11% (inactive)	92.4	91.3	0.77% (inactive)	-3.17% (inactive)

SMILES	viability [1] [%]	Her2 level [2]	viability [3]	viability [4]	viability [5]	differential viability (reversal) ([6]; H69AR cells + 2 uM doxorubicin)	viability [6, 9] [%]	viability [6, 10] [%]	inhibition [7]	inhibition [8]
CCCC(C)C(=O)Nc1ccc(C(N)=O)cc1 (stereo not given)	95	93.5% (inactive)	95% (inactive)	96% (inactive)	93.1% (inactive)	7.36% (inactive)	85.7	93.1	-5.81% (inactive)	-1.33% (inactive)
Cc1cccc(NC(=O)Cn2c(=O)n(C)c3ccccc32)c1	100	90.5% (inactive)	100% (inactive)	100% (inactive)	102% (inactive)	9.13% (inactive)	92.9	102	-3.33% (inactive)	-2.7% (inactive)
COc1ccc(OC)c(C(=O)COC(=O)c2cc(C)oc2C)c1	112	71% (inactive)	112% (inactive)	62.9% (inactive)	92.7% (inactive)	4.87% (inactive)	87.9	92.7	-7.33% (inactive)	-4.92% (inactive)
CCS(=O)(=O)N1CCCC(C(=O)NCc2ccccc2Cl)C1 (stereo not given)	90	110% (inactive)	90% (inactive)	99.1% (inactive)	94.7% (inactive)	5.79% (inactive)	88.9	94.7	-7.6% (inactive)	-3.61% (inactive)
O=S(=O)(Cc1ccccc1)N1CCCCCC1	93	83.5% (inactive)	93% (inactive)	96.1% (inactive)	101% (inactive)	2.14% (inactive)	98.8	101	-5.81% (inactive)	2.3% (inactive)
O=C(O)CC1CCCC(c2ccccc2)C1=O (stereo not given)	97	110% (inactive)	97% (inactive)	108% (inactive)	99.6% (inactive)	6.58% (inactive)	93	99.6	-6.4% (inactive)	-9.35% (inactive)
Cc1ccc(-c2ccc(=O)n(CCC(=O)NCc3ccccn3)n2)cc1	94.5	84% (inactive)	94.5% (inactive)	89.3% (inactive)	84.3% (inactive)	-1.96% (inactive)	86.2	84.3	-3.95% (inactive)	0.81% (inactive)
CCN1C(=O)NC(c2cc(Br)ccc2OC)C(C(=O)OC)=C1C (stereo not given)	104	114% (inactive)	104% (inactive)	104% (inactive)	95.3% (inactive)	-2.65% (inactive)	98	95.3	-2.63% (inactive)	-8.1% (inactive)
COc1ccccc1-c1cn[nH]c(=S)n1	101	108% (inactive)	101% (inactive)	100% (inactive)	96.1% (inactive)	3.25% (inactive)	92.9	96.1	1.07% (inactive)	-8.06% (inactive)
O=S(=O)(c1cc(Cl)ccc1Br)N1CCOCC1	95.5	108% (inactive)	95.5% (inactive)	103% (inactive)	91% (inactive)	0.56% (inactive)	90.4	91	-2.99% (inactive)	-0.17% (inactive)
Cc1nnc(C)n1/N=C/c1cccc(Oc2ccccc2)c1	100	78.5% (inactive)	100% (inactive)	98% (inactive)	87.4% (inactive)	4.77% (inactive)	82.6	87.4	-1.97% (inactive)	0.16% (inactive)
CC(=O)N1CCc2cc(S(=O)(=O)NCCC3=CCCCC3)ccc21	108	85% (inactive)	108% (inactive)	64% (inactive)	91.1% (inactive)	-7.85% (inactive)	99	91.1	-3.29% (inactive)	-2.22% (inactive)
Cc1nc2ccc(N3C(=O)CCC3=O)cc2[nH]1	100	101% (inactive)	100% (inactive)	97.6% (inactive)	103% (inactive)	7.96% (inactive)	95.2	103	-5.07% (inactive)	-1.45% (inactive)
CCOc1cccc(C(=O)Nc2cccc(-c3nc4ncccc4o3)c2C)c1	99	75.5% (inactive)	99% (inactive)	81.5% (inactive)	75.6% (inactive)	-12.9% (inactive)	88.5	75.6	-0.39% (inactive)	-0.97% (inactive)
CC(NC(=O)c1ccc(F)cc1)C(c1cccs1)N1CCN(C)CC1 (stereo not given)	90.5	86.5% (inactive)	90.5% (inactive)	98% (inactive)	91.9% (inactive)	0.16% (inactive)	91.7	91.9	-6% (inactive)	3.44% (inactive)
CSc1nnc(-c2ccc(NC(=O)CCc3ccccc3)cc2)n1C	91.5	82.5% (inactive)	91.5% (inactive)	111% (inactive)	87% (inactive)	-2.53% (inactive)	89.5	87	-4.59% (inactive)	3.11% (inactive)
